Screening data as filed in PubChem BioAssay.
Shown are actives, neighbours in structure and some others; about 1.3% of the full set was active somewhere.
PfGluPho inh = PfG6PD (Plasmodium falciparum) enzyme inhibition | inhibition, % at 20 µM | 350,000 tested, 0.78% active | PfGluPho enzyme, NADPH resazurin-diaphorase fluorescence;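 active means inhibition reaching at least a set limit at 20 µM in the primary screen, cut at about 59% in these data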
HKDC1 inhibitor = inhibitors of human hexokinase HKDC1. inhibition, % at 20 µM. recombinant HKDC1, G6PDH/diaphorase resazurin coupled fluorescence. 340,000 tested, 0.16% active. Q2TB90. AID 493160;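 active means inhibition above about 35% when tested at 20 µM, limit read from the data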
Target sequence (Q2TB90 whole entry, looked up): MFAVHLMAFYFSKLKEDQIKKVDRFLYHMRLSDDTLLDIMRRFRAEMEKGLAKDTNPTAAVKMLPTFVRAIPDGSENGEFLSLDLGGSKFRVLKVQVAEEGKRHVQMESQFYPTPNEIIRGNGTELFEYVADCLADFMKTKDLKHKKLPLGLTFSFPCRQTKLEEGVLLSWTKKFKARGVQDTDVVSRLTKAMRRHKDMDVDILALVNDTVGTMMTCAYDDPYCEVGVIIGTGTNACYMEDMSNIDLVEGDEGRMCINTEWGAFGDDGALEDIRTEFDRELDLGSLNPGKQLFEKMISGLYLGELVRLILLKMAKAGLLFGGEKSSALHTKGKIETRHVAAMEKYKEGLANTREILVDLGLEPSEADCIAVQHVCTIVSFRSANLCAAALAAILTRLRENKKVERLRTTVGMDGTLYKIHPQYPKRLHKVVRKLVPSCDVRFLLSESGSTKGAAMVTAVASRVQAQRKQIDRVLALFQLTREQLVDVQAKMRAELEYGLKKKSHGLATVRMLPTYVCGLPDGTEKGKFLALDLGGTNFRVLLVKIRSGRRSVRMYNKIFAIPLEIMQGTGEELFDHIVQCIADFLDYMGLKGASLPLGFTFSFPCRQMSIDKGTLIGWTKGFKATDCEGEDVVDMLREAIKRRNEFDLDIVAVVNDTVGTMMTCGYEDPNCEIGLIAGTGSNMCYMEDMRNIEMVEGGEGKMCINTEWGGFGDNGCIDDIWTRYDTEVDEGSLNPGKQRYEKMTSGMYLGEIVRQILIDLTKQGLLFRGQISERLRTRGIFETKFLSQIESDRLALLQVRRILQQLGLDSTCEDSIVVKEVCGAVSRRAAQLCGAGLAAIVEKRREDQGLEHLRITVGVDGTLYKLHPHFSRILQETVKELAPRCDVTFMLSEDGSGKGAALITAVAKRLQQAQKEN
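Test system: recombinant HKDC1 (HK5) hexokinase enzyme, produced in-house; Amount: enzyme 5 µg/mL final; Buffer or medium: Tris pH 8.0 buffer with MgCl2, Tween-20, BSA, BME; Reagent: glucose and ATP substrates; Doses: 20 µM test compound, 1% DMSO; Incubation: 90 min reaction incubation at room temperature, dark; Detection: resorufin fluorescence at 613 nm.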
Diaph act CS = counter-screen for diaphorase-based assays: diaphorase activators and chemical reducers; 190,000 tested, 0.005% active; activation factor at 20 µM; Diaphorase/resazurin coupled assay, resorufin fluorescence, 16 min; stronger effect = higher value; 1 = vehicle wells, 0 = NADH-free wells;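 active means diaphorase activity raised at least twofold by the compound at 20 µM; inactive means activation factor below 2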
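Test system: Clostridium kluyveri diaphorase, purified enzyme. Buffer or medium: 50 mM HEPES pH 7.4 buffer plus MgCl2 and Tween 20. Also added: 0.114 mM NADH and 0.1 mM resazurin, final amounts. Dosing: compound 20 µM once, DMSO 1%. Schedule: 16 min enzyme reaction, ambient temperature. Detection: fluorescence of resorufin, 544 nm excitation, 590 nm emission.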
G6PDH CS = inhibits Leuconostoc G6PDH, flagging false hits in G6PDH-based assays; Purified L. mesenteroides G6PDH, diaphorase/resazurin coupled fluorescence, 45 min; inhibition, % at 5 µM; 200,000 tested, 0.12% active; in the data active means inhibition above about 50%
Diaphorase inh = diaphorase inhibition or chemical oxidation counter-screen; 190,000 tested, 0.69% active; inhibition, % at 20 µM; AID 1217; diaphorase resazurin-to-resorufin fluorescence, NADH, 16 min; bacterial (C. kluyveri) enzyme, not human;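 active means primary screen inhibition at 20 µM above a set limit, cut at about 50% in these data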
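Assay system: diaphorase enzyme from Clostridium kluyveri; Input: enzyme working solution with 0.14 U/mL diaphorase; Timing: 16 min at room temperature; Technique: resorufin fluorescence, excitation 544 nm, emission 590 nm; Benchmarks: positive control minus NADH, DMSO neutral control.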
PfG6PD confirm = confirmation of Plasmodium falciparum G6PD inhibitors. recombinant PfGluPho, NADPH-diaphorase-resazurin fluorescence. inhibition, % at 20 µM. 2,400 tested, 34% active. shares compounds with PfGluPho inh;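 active means inhibition of at least 50% at 20 µM in any single replicate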
Diaphorase 10uM = counter-screen for P. falciparum G6PD inhibitors: diaphorase inhibitors, oxidizers; shares compounds with PfGluPho inh; diaphorase-coupled resazurin reduction, fluorescence, NADPH 10 uM; inhibition, % at 20 µM; 820 tested, 39% active; AID 504862;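 active means average inhibition reaching 50% or more with the compound at 20 µM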;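 further: resorufin red fluorescence formed as diaphorase reduces resazurin using NADPH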
Diaphorase 30uM = counter-screen for P. falciparum G6PD inhibitors: diaphorase inhibitors, oxidizers; AID 504863; Diaphorase/resazurin coupled assay, resorufin fluorescence, 30 uM NADPH; 820 tested, 29% active; shares compounds with PfGluPho inh; inhibition, % at 20 µM;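 active means inhibition averaging 50% or more, tested at 20 µM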
Large screens that a line does not name were inactive (follow-up assays come after a bar, where shown); ! = a repeat was not active.

CCN(CC)CC(C)(C)C(=O)/C=C/c1ccc(/C=C/C(=O)C(C)(C)CN(CC)CC)cc1	PfGluPho inh 64 (no result: Diaph act CS, G6PDH CS, Diaphorase inh) | PfG6PD confirm inactive
CCCCCC1CC(CC/C(C)=N/NC(N)=O)C(=O)O1 (centres undefined)	none (no result: Diaph act CS, G6PDH CS, Diaphorase inh)
CCOc1ccc(/C=N/N2C(C)CCCC2C)cc1OC (centres undefined)	none (no result: Diaph act CS, G6PDH CS, Diaphorase inh)
COc1ccc(C)cc1S(=O)(=O)Nc1cccc(-c2cn3cccnc3n2)c1	none (no result: Diaph act CS, G6PDH CS, Diaphorase inh)
CN(C)S(=O)(=O)c1cccc(-c2nnc3n2CCCCC3)c1	none (no result: Diaph act CS, G6PDH CS, Diaphorase inh)
CCOc1ccc(C(=S)NC2CCCCC2)cc1OCC	PfGluPho inh 65.2 (no result: Diaph act CS, G6PDH CS, Diaphorase inh) | PfG6PD confirm inactive
C=CCOc1c(CNc2ccc3[nH]c(=O)[nH]c3c2)cccc1OC	none (no result: Diaph act CS, Diaphorase inh)
COc1cc2c(cc1[N+](=O)[O-])-c1ccc([N+](=O)[O-])cc1C2=NNC(N)=S	PfGluPho inh 73 (no result: HKDC1 inhibitor, Diaph act CS, G6PDH CS, Diaphorase inh) | PfG6PD confirm inactive
CC(C)C(=O)Nc1nnc(SCC(=O)N2c3ccccc3CC2C)s1 (centres undefined)	none
O=C(CCl)N(O)c1ccc(C=Cc2ccccc2)cc1	PfGluPho inh 62 (no result: Diaph act CS, G6PDH CS, Diaphorase inh) | PfG6PD confirm inactive
COc1ccc(OC)c(CCNC(=O)CN2C(=O)COc3ccc(S(=O)(=O)N4CCOCC4)cc32)c1	none (no result: Diaph act CS, G6PDH CS, Diaphorase inh)
CCn1c(SCC(=O)Nc2ccccc2Br)nnc1-c1cnccn1	none (no result: Diaph act CS, G6PDH CS, Diaphorase inh)
CN(Cc1ccccc1)S(=O)(=O)c1nnc(NC(=O)c2ccc(F)cc2)s1	PfGluPho inh 78 (no result: Diaph act CS, G6PDH CS, Diaphorase inh) | PfG6PD confirm inactive
O=C1Nc2cc(C(=O)NCCN3CCCCCC3)ccc2S/C1=C/c1ccccc1F	PfGluPho inh 99 (no result: HKDC1 inhibitor, Diaph act CS, G6PDH CS, Diaphorase inh) | PfG6PD confirm inactive
O=[N+]([O-])c1ccc(Nc2cccc3c2[nH]c2c(-c4ccccc4)nccc23)c([N+](=O)[O-])c1	PfGluPho inh 84 (no result: Diaph act CS, G6PDH CS, Diaphorase inh) | PfG6PD confirm inactive
O=C(Cc1csc(N2CCOCC2)n1)N/N=C/c1ccc(O)c(O)c1O	PfGluPho inh 72, Diaphorase inh 83 | PfG6PD confirm 62 | Diaphorase 10uM 57 | Diaphorase 30uM 64
O=C1c2c(O)ccc(O)c2C(=O)c2c(NCCNCCO)ccc(NCCNCCO)c21	PfGluPho inh 62! (no result: Diaph act CS, G6PDH CS, Diaphorase inh) | PfG6PD confirm inactive
Nc1c(C(=O)OCC2CCCO2)c2nc3ccccc3nc2n1C1CCCC1 (centres undefined)	none | PfG6PD confirm inactive
COc1ccc(Nc2ccc(Nc3ccc(OC)cc3)nn2)cc1	none
O=C1c2ccccc2C(=O)c2c(Nc3ccc(CCO)cc3)ccc(O)c21	none (no result: Diaph act CS, G6PDH CS, Diaphorase inh)
COc1ccc(S(=O)(=O)N2CCCOC2CNC(=O)C(=O)NCc2ccco2)cc1 (centres undefined)	none
O=C1NC(=S)NC1Cc1ccc(O)cc1 (centres undefined)	none (no result: Diaph act CS, G6PDH CS, Diaphorase inh)
COc1ccc(Nc2ccc(OC)cc2)cc1	PfGluPho inh 64 (no result: Diaph act CS, G6PDH CS, Diaphorase inh) | PfG6PD confirm inactive
COc1cc(Sc2ccc(C)cc2)c(OC)cc1N	PfGluPho inh 60 | PfG6PD confirm 56 | Diaphorase 10uM inactive | Diaphorase 30uM inactive
COc1ccc(Nc2cc(C)c3ccccc3n2)cc1	PfGluPho inh 66 | PfG6PD confirm inactive
COc1cc(CNc2ccc3[nH]c(=O)[nH]c3c2)cc(Cl)c1OCC(=O)NC(C)(C)C	PfGluPho inh 82.8, Diaphorase inh 73.2 | PfG6PD confirm inactive
Nc1ccc(Oc2ncccn2)cc1	PfGluPho inh 66.3 (no result: Diaph act CS, G6PDH CS, Diaphorase inh) | PfG6PD confirm inactive
COc1ccc(S(=O)(=O)N2CCOCC2)cc1N=Nc1sc(N)nc1-c1ccccc1	none
O=C1C=C(c2ccccc2)C(=O)N1Nc1ccccc1	PfGluPho inh 59.8 | PfG6PD confirm inactive
COc1ccc(C(=O)Nc2nnc(S(=O)(=O)N(C)Cc3ccc(F)cc3)s2)cc1OC	none (no result: Diaph act CS, G6PDH CS, Diaphorase inh)
COc1cc(CNn2c(C)n[nH]c2=S)cc(Cl)c1OCC(=O)NC(C)(C)C	none (no result: Diaph act CS, G6PDH CS, Diaphorase inh)
COCCn1c(N)c(C(=O)NCC2CCCO2)c2nc3ccccc3nc21 (centres undefined)	none
COc1ccccc1C(=O)Nc1ccccc1SC	none
COc1cccc(CNc2ccc3[nH]c(=O)[nH]c3c2)c1OCc1ccc(F)cc1	PfGluPho inh 112.3 (no result: Diaph act CS, G6PDH CS, Diaphorase inh) | PfG6PD confirm 50.5 | Diaphorase 10uM inactive | Diaphorase 30uM inactive
COc1ccc(CN(C)S(=O)(=O)c2nnc(NC(=O)c3cccc(C)c3)s2)cc1OC	PfGluPho inh 80 (no result: Diaph act CS, G6PDH CS, Diaphorase inh) | PfG6PD confirm 64 | Diaphorase 10uM 64 | Diaphorase 30uM inactive
CCOC(=O)C(=CNc1ccc(N2CCCCC2)c(S(=O)(=O)Nc2ccccc2OC)c1)C(=O)OCC	PfGluPho inh 65 (no result: Diaph act CS, G6PDH CS, Diaphorase inh) | PfG6PD confirm inactive
Oc1ccc(NCc2ccccc2OCc2ccccc2)cc1	PfGluPho inh 73.4 | PfG6PD confirm 50.4 | Diaphorase 10uM inactive | Diaphorase 30uM inactive
COc1cc(/C=N/NC(=O)C(N)=O)cc(OC)c1O	none
O=c1/c(=C\c2cccnc2)sc2nc3ccccc3n12	none
COC(=O)c1ccc(Sc2ccc(C)cc2)c(N)c1	none
Cc1ccc(OCCCn2cc(C#N)c3ccccc32)cc1	PfGluPho inh 67.5 | PfG6PD confirm inactive
CCn1c(SCC(=O)Nc2ccc(F)cc2)nnc1-c1cnccn1	PfGluPho inh 87.5 (no result: Diaph act CS, G6PDH CS, Diaphorase inh) | PfG6PD confirm inactive
CCOC(=O)N/N=C/c1cn(CCCOc2ccc(C)cc2)c2ccccc12	none
Cc1ccc2[nH]c(=O)c(C(c3nnnn3Cc3ccccc3)N3CCc4ccccc43)cc2c1 (centres undefined)	none
